Values after ≈ are worked out from the molar mass of the structure shown.
What was measured:
Assay type in all cases: functional
Staphylococcus aureus [1] = experiment: Antibacterial activity against beta-lactamase positive SCCmec type 1 methicillin-resistant Staphylococcus aureus isolate 12192 by broth microdilution method
In short: (§1)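 MIC by broth microdilution in cation-adjusted Mueller-Hinton broth per CLSI recommendations. The isolates were mecA-positive MRSA, SCCmec-typed mainly by multiplex PCR. Every isolate was beta-lactamase positive by whole-cell nitrocefin hydrolysis.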

Staphylococcus aureus [2] = experiment: Induction of mecA gene expression in beta-lactamase positive SCCmec type 3 methicillin-resistant Staphylococcus aureus isolate 12617 at MIC after 1 hr by multiplex PCR method
Staphylococcus aureus [3] = experiment: Antibacterial activity against beta-lactamase positive SCCmec type 2 methicillin-resistant Staphylococcus aureus isolate 17357 by broth microdilution method; in short: as §1
Staphylococcus aureus [4] = experiment: Induction of mecA gene expression in beta-lactamase positive SCCmec type 1 methicillin-resistant Staphylococcus aureus isolate 11631 at MIC after 1 hr by multiplex PCR method
Staphylococcus aureus [5] = experiment: Induction of mecA gene expression in beta-lactamase positive SCCmec type 4a methicillin-resistant Staphylococcus aureus isolate 11617 at MIC after 1 hr by multiplex PCR method
Staphylococcus aureus [6] = experiment: Antibacterial activity against beta-lactamase positive SCCmec type 2 methicillin-resistant Staphylococcus aureus isolate 11218 by broth microdilution method; in short: as §1
Staphylococcus aureus [7] = experiment: Induction of mecA gene expression in beta-lactamase positive SCCmec type 2 methicillin-resistant Staphylococcus aureus isolate 11521 at MIC after 1 hr by multiplex PCR method
Staphylococcus aureus [8] = experiment: Induction of mecA gene expression in beta-lactamase positive SCCmec type 4a methicillin-resistant Staphylococcus aureus isolate 12639 at MIC after 1 hr by multiplex PCR method
Staphylococcus aureus [9] = experiment: Antibacterial activity against beta-lactamase positive SCCmec type 2 methicillin-resistant Staphylococcus aureus isolate 11521 by broth microdilution method; in short: as §1
Staphylococcus aureus [10] = experiment: Induction of mecA gene expression in beta-lactamase positive SCCmec type 2 methicillin-resistant Staphylococcus aureus isolate 11218 at MIC after 1 hr by multiplex PCR method
Staphylococcus aureus [11] = experiment: Antibacterial activity against beta-lactamase positive SCCmec type 2 methicillin-resistant Staphylococcus aureus isolate 17256 by broth microdilution method; in short: as §1
Staphylococcus aureus [12] = experiment: Induction of mecA gene expression in beta-lactamase positive SCCmec type 4a methicillin-resistant Staphylococcus aureus isolate 14145 at MIC after 1 hr by multiplex PCR method
Staphylococcus aureus [13] = experiment: Induction of mecA gene expression in beta-lactamase positive SCCmec type 3 methicillin-resistant Staphylococcus aureus isolate 12662 at MIC after 1 hr by multiplex PCR method
Staphylococcus aureus [14] = experiment: Induction of mecA gene expression in beta-lactamase positive SCCmec type 2 methicillin-resistant Staphylococcus aureus isolate 17256 at MIC after 1 hr by multiplex PCR method
Staphylococcus aureus [15] = experiment: Antibacterial activity against beta-lactamase positive SCCmec type 3 methicillin-resistant Staphylococcus aureus isolate 14567 by broth microdilution method; in short: as §1
Staphylococcus aureus [16] = experiment: Antibacterial activity against beta-lactamase positive SCCmec type 3 methicillin-resistant Staphylococcus aureus isolate 12662 by broth microdilution method; in short: as §1
Staphylococcus aureus [17] = experiment: Antibacterial activity against beta-lactamase positive SCCmec type 2 methicillin-resistant Staphylococcus aureus isolate 15855 by broth microdilution method; in short: as §1
Staphylococcus aureus [18] = experiment: Antibacterial activity against beta-lactamase positive SCCmec type 3 methicillin-resistant Staphylococcus aureus isolate 12617 by broth microdilution method; in short: as §1
Staphylococcus aureus [19] = experiment: Antibacterial activity against beta-lactamase positive SCCmec type 5 methicillin-resistant Staphylococcus aureus isolate 12868 by broth microdilution method; in short: as §1
Staphylococcus aureus [20] = experiment: Antibacterial activity against beta-lactamase positive SCCmec type 4a methicillin-resistant Staphylococcus aureus isolate 14154 by broth microdilution method; in short: as §1
Staphylococcus aureus [21] = experiment: Antibacterial activity against beta-lactamase positive SCCmec type 4a methicillin-resistant Staphylococcus aureus isolate 14145 by broth microdilution method; in short: as §1
Staphylococcus aureus [22] = experiment: Induction of mecA gene expression in beta-lactamase positive SCCmec type nontypeable methicillin-resistant Staphylococcus aureus isolate 17329 at MIC after 1 hr by multiplex PCR method
Staphylococcus aureus [23] = experiment: Induction of mecA gene expression in beta-lactamase positive SCCmec type 3 methicillin-resistant Staphylococcus aureus isolate 12597 at MIC after 1 hr by multiplex PCR method
Staphylococcus aureus [24] = experiment: Induction of mecA gene expression in beta-lactamase positive SCCmec type 5 methicillin-resistant Staphylococcus aureus isolate 12868 at MIC after 1 hr by multiplex PCR method
Staphylococcus aureus [25] = experiment: Antibacterial activity against beta-lactamase positive SCCmec type 1 methicillin-resistant Staphylococcus aureus isolate 11631 by broth microdilution method; in short: as §1
Staphylococcus aureus [26] = experiment: Induction of mecA gene expression in beta-lactamase positive SCCmec type 1 methicillin-resistant Staphylococcus aureus isolate 12575 at MIC after 1 hr by multiplex PCR method
Staphylococcus aureus [27] = experiment: Induction of mecA gene expression in beta-lactamase positive SCCmec type 1 methicillin-resistant Staphylococcus aureus isolate 12192 at MIC after 1 hr by multiplex PCR method
Staphylococcus aureus [28] = experiment: Antibacterial activity against beta-lactamase positive SCCmec type 3 methicillin-resistant Staphylococcus aureus isolate 12597 by broth microdilution method; in short: as §1
Staphylococcus aureus [29] = experiment: Induction of mecA gene expression in beta-lactamase positive SCCmec type 2 methicillin-resistant Staphylococcus aureus isolate 17357 at MIC after 1 hr by multiplex PCR method
Staphylococcus aureus [30] = experiment: Induction of mecA gene expression in beta-lactamase positive SCCmec type 2 methicillin-resistant Staphylococcus aureus isolate 15855 at MIC after 1 hr by multiplex PCR method
Staphylococcus aureus [31] = experiment: Antibacterial activity against beta-lactamase positive SCCmec type 4a methicillin-resistant Staphylococcus aureus isolate 11617 by broth microdilution method; in short: as §1
Staphylococcus aureus [32] = experiment: Antibacterial activity against beta-lactamase positive SCCmec type 1 methicillin-resistant Staphylococcus aureus isolate 12575 by broth microdilution method; in short: as §1
Staphylococcus aureus [33] = experiment: Induction of mecA gene expression in beta-lactamase positive SCCmec type 3 methicillin-resistant Staphylococcus aureus isolate 14567 at MIC after 1 hr by multiplex PCR method
Staphylococcus aureus [34] = experiment: Antibacterial activity against beta-lactamase positive SCCmec type 4a methicillin-resistant Staphylococcus aureus isolate 12639 by broth microdilution method; in short: as §1
Staphylococcus aureus [35] = experiment: Induction of mecA gene expression in beta-lactamase positive SCCmec type 4a methicillin-resistant Staphylococcus aureus isolate 14154 at MIC after 1 hr by multiplex PCR method
Staphylococcus aureus [36] = experiment: Antibacterial activity against beta-lactamase positive SCCmec type nontypeable methicillin-resistant Staphylococcus aureus isolate 17329 by broth microdilution method; in short: as §1

| Compound | MIC (Staphylococcus aureus [1]) [µg/mL] | fold change (FC) (Staphylococcus aureus [2]) | MIC (Staphylococcus aureus [3]) [µg/mL] | fold change (FC) (Staphylococcus aureus [4]) | fold change (FC) (Staphylococcus aureus [5]) | MIC (Staphylococcus aureus [6]) [µg/mL] | fold change (FC) (Staphylococcus aureus [7]) | fold change (FC) (Staphylococcus aureus [8]) | MIC (Staphylococcus aureus [9]) [µg/mL] | fold change (FC) (Staphylococcus aureus [10]) | MIC (Staphylococcus aureus [11]) [µg/mL] | fold change (FC) (Staphylococcus aureus [12]) | fold change (FC) (Staphylococcus aureus [13]) | fold change (FC) (Staphylococcus aureus [14]) | MIC (Staphylococcus aureus [15]) [µg/mL] | MIC (Staphylococcus aureus [16]) [µg/mL] | MIC (Staphylococcus aureus [17]) [µg/mL] | MIC (Staphylococcus aureus [18]) [µg/mL] | MIC (Staphylococcus aureus [19]) [µg/mL] | MIC (Staphylococcus aureus [20]) [µg/mL] | other results |
| --- | --- | --- | --- | --- | --- | --- | --- | --- | --- | --- | --- | --- | --- | --- | --- | --- | --- | --- | --- | --- | --- |
| Nc1nc(/C(=N/O)C(=O)N[C@@H]2C(=O)N3C(C(=O)O)=C(/C=C4\CCN([C@@H]5CCNC5)C4=O)CS[C@H]23)ns1 [CEFTOBIPROLE] | 2 (≈ 3.74 µM) | 38 | 4 (≈ 7.48 µM) | 65 | 30 | 0.5 (≈ 0.935 µM) | 49 | 5 | 0.5 (≈ 0.935 µM) | 3 | 4 (≈ 7.48 µM) | 14 | 22 | 3 | 2 (≈ 3.74 µM) | 0.5 (≈ 0.935 µM) | 1 (≈ 1.87 µM) | 2 (≈ 3.74 µM) | 0.5 (≈ 0.935 µM) | 1 (≈ 1.87 µM) | MIC (Staphylococcus aureus [21]): 1 µg/mL (≈ 1.87 µM); fold change (FC) (Staphylococcus aureus [22]): 4; fold change (FC) (Staphylococcus aureus [23]): 24; fold change (FC) (Staphylococcus aureus [24]): 20; MIC (Staphylococcus aureus [25]): 2 µg/mL (≈ 3.74 µM); fold change (FC) (Staphylococcus aureus [26]): 52; fold change (FC) (Staphylococcus aureus [27]): 53; MIC (Staphylococcus aureus [28]): 2 µg/mL (≈ 3.74 µM); fold change (FC) (Staphylococcus aureus [29]): 3; fold change (FC) (Staphylococcus aureus [30]): 57; MIC (Staphylococcus aureus [31]): 0.5 µg/mL (≈ 0.935 µM); MIC (Staphylococcus aureus [32]): 2 µg/mL (≈ 3.74 µM); fold change (FC) (Staphylococcus aureus [33]): 27; MIC (Staphylococcus aureus [34]): 0.5 µg/mL (≈ 0.935 µM); fold change (FC) (Staphylococcus aureus [35]): 20; MIC (Staphylococcus aureus [36]): 4 µg/mL (≈ 7.48 µM) |
| Cc1onc(-c2ccccc2)c1C(=O)N[C@@H]1C(=O)N2[C@@H]1SC(C)(C)[C@@H]2C(=O)O [OXACILLIN] | > 256 | 50 | > 256 | 66 | 5 | 32 (≈ 79.7 µM) | 13 | 2 | 256 (≈ 638 µM) | 3 | 256 (≈ 638 µM) | 5 | 18 | 4 | 256 (≈ 638 µM) | 256 (≈ 638 µM) | 256 (≈ 638 µM) | > 256 | 4 (≈ 9.96 µM) | 16 (≈ 39.9 µM) | MIC (Staphylococcus aureus [21]): 16 µg/mL (≈ 39.9 µM); fold change (FC) (Staphylococcus aureus [22]): 50; fold change (FC) (Staphylococcus aureus [23]): 31; fold change (FC) (Staphylococcus aureus [24]): 2; MIC (Staphylococcus aureus [25]): > 256 µg/mL; fold change (FC) (Staphylococcus aureus [26]): 69; fold change (FC) (Staphylococcus aureus [27]): 41; MIC (Staphylococcus aureus [28]): > 256 µg/mL; fold change (FC) (Staphylococcus aureus [29]): 15; fold change (FC) (Staphylococcus aureus [30]): 25; MIC (Staphylococcus aureus [31]): 8 µg/mL (≈ 19.9 µM); MIC (Staphylococcus aureus [32]): > 256 µg/mL; fold change (FC) (Staphylococcus aureus [33]): 27; MIC (Staphylococcus aureus [34]): 64 µg/mL (≈ 159 µM); fold change (FC) (Staphylococcus aureus [35]): 6; MIC (Staphylococcus aureus [36]): 256 µg/mL (≈ 638 µM) |

From ChEMBL document CHEMBL1240365, “Effects of ceftobiprole and oxacillin on mecA expression in methicillin-resistant Staphylococcus aureus clinical isolates” (2010)
